Test results from ChEMBL document CHEMBL5335820, “Novel quinolinepiperazinyl-aryltetrazoles targeting the blood stage of Plasmodium falciparum” (RSC Med Chem, 2024).

How the values were obtained:
Plasmodium falciparum [1] = test: Antiplasmodial activity against chloroquine resistant Plasmodium falciparum INDO infected in human erythrocytes assessed as inhibition of parasite growth at 100 uM incubated for 72 hrs by SYBR green I staining based fluorescence plate reader analysis relative to control; type: functional; conditions: Erythrocyte
Procedure, shortened: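 Single-concentration screen at 100 μM against PfINDO, triplicate wells, 72 h. Final DMSO was 0.4%. Growth was read by SYBR Green I lysis (excitation 485, emission 530 nm) and expressed relative to untreated culture, taken as 100% growth.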

Plasmodium falciparum [2] = test: Antiplasmodial activity against chloroquine resistant Plasmodium falciparum INDO infected in human erythrocytes assessed as inhibition of parasite growth incubated for 72 hrs by SYBR green I staining based fluorescence plate reader analysis; type: functional, organism-based; conditions: Erythrocyte
Procedure, shortened: (§1)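 Pf3D7 or PfINDO was cultured in O+ human erythrocytes at 37 °C under 5% O2/5% CO2/90% N2 and ring-synchronised with 5% sorbitol. Cultures were exposed to 0–100 μM in triplicate for 72 h, with final DMSO 0.4%. After SYBR Green I lysis buffer (1 h, dark, 37 °C), fluorescence was read at 485/530 nm. Chloroquine-well counts were subtracted as background, and IC50 was obtained by non-linear regression.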

Plasmodium falciparum [3] = test: Antiplasmodial activity against chloroquine sensitive Plasmodium falciparum 3D7 infected in human erythrocytes assessed as inhibition of parasite growth at 100 uM incubated for 72 hrs by SYBR green I staining based fluorescence plate reader analysis relative to control; type: functional; conditions: 3D7, Erythrocyte
Procedure, shortened: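 Pf3D7 grown in O+ human erythrocytes at 4% haematocrit, Albumax (0.05%)-RPMI, 37 °C, 5% O2/5% CO2/90% N2, sorbitol-synchronised at ring stage. Single-point screen at 100 μM, final DMSO 0.4%, triplicate wells, 72 h. Read-out by SYBR Green I lysis buffer (Tris pH 7.5, EDTA, saponin, Triton X-100), 1 h dark at 37 °C, ex 485/em 530 nm. Growth expressed relative to untreated culture.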

Plasmodium falciparum [4] = test: Antiplasmodial activity against chloroquine sensitive Plasmodium falciparum 3D7 infected in human erythrocytes assessed as inhibition of parasite growth incubated for 72 hrs by SYBR green I staining based fluorescence plate reader analysis; type: functional, organism-based; conditions: 3D7, Erythrocyte; procedure, shortened: as §1
[5] = Resistance index, ratio of IC50 of chloroquine resistant Plasmodium falciparum INDO to chloroquine sensitive Plasmodium falciparum 3D7; type: functional
Procedure, shortened: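 Resistance index = IC50 against PfINDO / IC50 against Pf3D7. Both IC50s came from 72 h SYBR Green I assays.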

[6] = Selectivity index, ratio of CC50 for human HEK293 cells to IC50 of chloroquine resistant Plasmodium falciparum INDO infected in human erythrocytes; type: toxicity, cell-based; conditions: read-out: Ratio CC50/IC50
Procedure, shortened: (§2)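 Selectivity index = CC50 / PfINDO IC50. CC50 came from MTT assays: 10^4 HEK293 or HUH7 cells per well, seeded overnight and exposed to 0–100 μM for 24 h, then MTT for 4 h at 37 °C with formazan dissolved in DMSO and read at A570. Controls were 0.8% DMSO (full growth) and 10% DMSO (zero growth).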

[7] = Cytotoxicity against human HEK293 cells assessed as reduction in cell viability incubated for 24 hrs by MTT assay; type: toxicity, cell-based
[8] = Selectivity index, ratio of CC50 for human Huh-7 cells to IC50 for antiplasmodial activity against chloroquine resistant Plasmodium falciparum INDO infected in human erythrocytes; type: toxicity, cell-based; conditions: read-out: Ratio CC50/IC50; procedure, shortened: as §2
[9] = Cytotoxicity against human Huh-7 cells assessed as reduction in cell viability incubated for 24 hrs by MTT assay; type: toxicity, cell-based
Plasmodium falciparum [10] = test: Antiplasmodial activity against chloroquine resistant ring-stage Plasmodium falciparum INDO infected in human erythrocytes assessed as inhibition of parasite growth incubated for 12 hrs; type: functional, organism-based; conditions: Erythrocyte
Procedure, shortened: (§3)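 PfINDO cultures were staged at 0–6 h (rings), 18–22 h (trophozoites), 30–34 h (early schizonts) and 40–44 h (late schizonts) post-invasion. Each was exposed to varying concentrations for 12 h, washed free of compound by centrifugation, and grown 48 h in drug-free medium. IC50 came from growth curves, with untreated culture as 100% and chloroquine-treated culture as 0% growth.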

Plasmodium falciparum [11] = test: Antimalarial activity against chloroquine resistant early schizont Plasmodium falciparum INDO infected in human erythrocytes assessed as inhibition of parasite growth incubated for 12 hrs; type: functional, organism-based; conditions: Erythrocyte; procedure, shortened: as §3
Plasmodium falciparum [12] = test: Antimalarial activity against chloroquine resistant trophozoites-stage Plasmodium falciparum INDO infected in human erythrocytes assessed as inhibition of parasite growth incubated for 12 hrs; type: functional, organism-based; conditions: Erythrocyte; procedure, shortened: as §3
Plasmodium falciparum [13] = test: Antimalarial activity against chloroquine resistant late schizont Plasmodium falciparum INDO infected in human erythrocytes assessed as inhibition of parasite growth incubated for 12 hrs; type: functional, organism-based; conditions: Erythrocyte; procedure, shortened: as §3
Plasmodium berghei = test: Antimalarial activity against Plasmodium berghei ANKA infected in mouse model of malaria assessed as reduction in parasite infection by measuring median survival at 100 mg/kg, po; type: functional

Compound | inhibition at 100 µM (Plasmodium falciparum [1]) [%] | IC50 (Plasmodium falciparum [2]) [µM] | inhibition at 100 µM (Plasmodium falciparum [3]) [%] | IC50 (Plasmodium falciparum [4]) [µM] | Ratio IC50 [5] | selectivity ratio [6] | CC50 at 24 h [7] [µM] | selectivity ratio [8] | CC50 at 24 h [9] [µM] | IC50 (Plasmodium falciparum [10]) [µM] | IC50 (Plasmodium falciparum [11]) [µM] | IC50 (Plasmodium falciparum [12]) [µM] | IC50 (Plasmodium falciparum [13]) [µM] | Survival (Plasmodium berghei) [days]
COc1cccc(-c2nnn(CCCN3CCN(c4ccnc5cc(Cl)ccc45)CC3)n2)c1 | > 50 | 7.66 | > 50 | 9.9 | 0.77 | 44.6 | 342 | > 52.2 | > 400 |  |  |  |  | 
O=C(Cn1nnc(-c2cccc(Cl)c2)n1)N1CCN(c2ccnc3cc(Cl)ccc23)CC1 | > 50 | 5.91 | > 50 | 12.6 | 0.47 | 67.7 | > 400 | > 67.7 | > 400 | 19.6 | 15.9 | 5.39 | 24.8 | 
O=C(Cn1nnc(-c2cccc(Br)c2)n1)N1CCN(c2ccnc3cc(Cl)ccc23)CC1 | > 50 | 8.99 | > 50 | 10.5 | 0.86 | 44.5 | > 400 | > 44.5 | > 400 |  |  |  |  | 
CC(C)c1ccc(-c2nnn(CC(=O)N3CCN(c4ccnc5cc(Cl)ccc45)CC3)n2)cc1 | > 50 | 6.66 | > 50 | 15.9 | 0.42 | 60.1 | > 400 | > 60.1 | > 400 | 18.5 | 21.5 | 24.9 | 26.7 | 
Fc1ccc(-c2nnn(CCCN3CCN(c4ccnc5cc(Cl)ccc45)CC3)n2)cc1 | > 50 | 4.04 | > 50 | 2.07 | 1.96 | 99 | > 400 | > 99 | > 400 | 1.72 | 1.68 | 2.8 | 1.85 | 
O=C(Cn1nnc(-c2cccc(F)c2)n1)N1CCN(c2ccnc3cc(Cl)ccc23)CC1 | > 50 | 8.46 | > 50 | 8.14 | 1.04 | 47.3 | > 400 | > 47.3 | > 400 |  |  |  |  | 
O=[N+]([O-])c1cccc(-c2nnn(CCCN3CCN(c4ccnc5cc(Cl)ccc45)CC3)n2)c1 | > 50 | 16.2 | > 50 | 9.17 | 1.76 | 24.7 | > 400 | 4.45 | 72 |  |  |  |  | 
CC(C)c1ccc(-c2nnn(CCCN3CCN(c4ccnc5cc(Cl)ccc45)CC3)n2)cc1 | > 50 | 8.37 | > 50 | 3.12 | 2.69 | 47.8 | > 400 | > 47.8 | > 400 |  |  |  |  | 
O=C(Cn1nnc(-c2ccc([N+](=O)[O-])cc2)n1)N1CCN(c2ccnc3cc(Cl)ccc23)CC1 | > 50 | 2.24 | > 50 | 1.65 | 1.36 | 179 | > 400 | > 179 | > 400 | 10.3 | 5.46 | 4.72 | 6.29 | 
O=C(Cn1nnc(-c2ccc(Br)cc2)n1)N1CCN(c2ccnc3cc(Cl)ccc23)CC1 | > 50 | 11.2 | > 50 | 17.5 | 0.64 | 35.6 | > 400 | > 35.6 | > 400 |  |  |  |  | 
Clc1ccc(-c2nnn(CCCN3CCN(c4ccnc5cc(Cl)ccc45)CC3)n2)cc1 | > 50 | 2.87 | > 50 | 1.11 | 2.58 | 139 | > 400 | > 139 | > 400 | 4.07 | 3.93 | 12.2 | 7.64 | 
O=C(Cn1nnc(-c2ccc(Cl)cc2)n1)N1CCN(c2ccnc3cc(Cl)ccc23)CC1 | > 50 | 14 | > 50 | 32.1 | 0.43 | 28.7 | > 400 | > 28.7 | > 400 |  |  |  |  | 
Clc1ccc2c(N3CCN(CCCn4nnc(-c5cccc(Br)c5)n4)CC3)ccnc2c1 | > 50 | 7.05 | > 50 | 3.84 | 1.83 | 56.8 | > 400 | > 56.8 | > 400 | 8.67 | 8.24 | 7.31 | 4.62 | 
COc1ccc(-c2nnn(CCCN3CCN(c4ccnc5cc(Cl)ccc45)CC3)n2)cc1OC | > 50 | 5.97 | > 50 | 4.84 | 1.23 | 67 | > 400 | 21.7 | 129 |  |  |  |  | 
Cc1ccc(-c2nnn(CCCN3CCN(c4ccnc5cc(Cl)ccc45)CC3)n2)cc1 | > 50 | 6.35 | > 50 | 8 | 0.79 | 63 | > 400 | 48.8 | 310 |  |  |  |  | 
Clc1cccc(-c2nnn(CCCN3CCN(c4ccnc5cc(Cl)ccc45)CC3)n2)c1 | > 50 | 19.9 | > 50 | 10.7 | 1.87 | 20.1 | > 400 | > 20.1 | > 400 |  |  |  |  | 
CCN(CC)CCCC(C)Nc1ccnc2cc(Cl)ccc12 (configuration not stated) [CHLOROQUINE] |  |  |  |  |  |  |  |  |  |  |  |  |  | 28
Fc1cccc(-c2nnn(CCCN3CCN(c4ccnc5cc(Cl)ccc45)CC3)n2)c1 | > 50 | 14.2 | > 50 | 22.9 | 0.62 | 28.1 | > 400 | > 28.1 | > 400 |  |  |  |  | 
O=C(Cn1nnc(-c2ccc(F)cc2)n1)N1CCN(c2ccnc3cc(Cl)ccc23)CC1 | > 50 | 12.4 | > 50 | 15.6 | 0.8 | 32.2 | > 400 | 1.95 | 24.2 |  |  |  |  | 
